Results from ChEMBL document CHEMBL1122019, “Synthesis and enzymic activity of 6-carbethoxy- and 6-ethoxy-3,7-disubstituted-pyrazolo[1,5-a]pyrimidines and related derivatives as adenosine cyclic 3' ,5'-phosphate phosphodiesterase inhibitors” (1982).

Key:
Oryctolagus cuniculus [1] = organism: Oryctolagus cuniculus; assay: Ratio of I50 of compound and I50 of theophylline for inhibition of cAMP phosphodiesterase isolated from rabbit lung
Method in brief: (§1)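 Partially purified cAMP PDEs from beef heart, rabbit lung and rabbit kidney. Assay mixture in 0.5 mL: 25 μmol Tris-HCl pH 7.5, 5 μmol MgCl2, 10–75 μg enzyme protein, 350 pmol [3H]cAMP, and at least seven inhibitor concentrations (0.5 μM–5 mM). 5'-AMP formed measured at at least three time points (3–12 min) to confirm linear rates. I50 read graphically from % inhibition vs log concentration; α = I50 compound / I50 theophylline, with theophylline run in each experiment.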

Oryctolagus cuniculus [2] = organism: Oryctolagus cuniculus; assay: Ratio of I50 of compound and I50 of theophylline for inhibition of cAMP phosphodiesterase isolated from rabbit kidney
Sus scrofa [3] = organism: Sus scrofa; assay: Inhibition of ADP-induced platelet aggregation at 50 ug/mL; assay type: functional
Method in brief: (§2)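 Platelet-rich plasma from pig blood anticoagulated with sodium citrate (final 0.3 g/100 mL in blood), spun 500g for 20 min at 20 °C; about 2.0–8.0×10^8 platelets/mL, counted in duplicate. ADP-induced aggregation followed turbidimetrically at 600 nm with stirring (Born method). Criterion: 50% inhibition at ≤100 mcg/mL test compound, compared with adenosine as standard.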

Sus scrofa [4] = organism: Sus scrofa; assay: Inhibition of ADP-induced platelet aggregation at 100 ug/mL; assay type: functional; method in brief: as §2
Bos taurus = organism: Bos taurus; assay: Relative inhibition of bovine heart cAMP phosphodiesterase compared to theophylline; method in brief: as §1
[5] = system: cAMP phosphodiesterase (Bos taurus); assay: Relative inhibition of beef heart cAMP phosphodiesterase compared to theophylline; conditions: target entry is the homologue from another species
Oryctolagus cuniculus [6] = organism: Oryctolagus cuniculus; assay: Relative inhibition of rabbit lung cAMP Phosphodiesterase compared to theophylline; method in brief: as §1
Oryctolagus cuniculus [7] = organism: Oryctolagus cuniculus; assay: Relative inhibition of rabbit lung cAMP Phosphodiesterase compared to theophylline (Insoluble)
Sus scrofa [8] = organism: Sus scrofa; assay: Inhibition of ADP-induced platelet aggregation at 25 ug/mL; assay type: functional; method in brief: as §2
[9] = Inhibition of ADP-induced platelet aggregation at 100 ug/mL

Structure (SMILES) | Ratio (Oryctolagus cuniculus [1]) | Ratio (Oryctolagus cuniculus [2]) | also measured
CCCCNc1cc(C)nc2c(Br)cnn12 | 1.5 |  | 
CCOC(=O)c1cnc2ccnn2c1NCC(=O)O | 1.7 | 1.2 | inhibition at 50 µg/mL (Sus scrofa [3]): 67%; inhibition at 100 µg/mL (Sus scrofa [4]): 76%
Cc1cc(N2CCCCC2)n2nccc2n1 |  |  | Ratio [5]: 1.5; Ratio (Oryctolagus cuniculus [6]): 2.4
CCCOc1cc(C)nc2c(CC)cnn12 | 5.4 |  | 
Cc1cc(NCCO)n2nccc2n1 | 0.5 |  | 
CCOC(=O)c1cnc2c([N+](=O)[O-])cnn2c1N |  |  | Ratio (Oryctolagus cuniculus [7]): Insoluble
CCSc1cc(C)nc2c(CC)cnn12 | 8.9 |  | 
CCOc1cnc2c(CC)cnn2c1NCCC(=O)O | 1 | 0.6 | 
CCOC(=O)c1cnc2c(Br)cnn2c1NCCO | 1.3 | 3.1 | inhibition at 100 µg/mL (Sus scrofa [4]): 72%
CCOC(=O)c1cnc2c(Br)cnn2c1N |  |  | Ratio (Oryctolagus cuniculus [7]): Insoluble; inhibition at 25 µg/mL (Sus scrofa [8]): 67%; inhibition at 100 µg/mL (Sus scrofa [4]): 68%
CCOc1cnc2c(CC)cnn2c1NCC(=O)O | 0.7 | 0.4 | 
Nc1ncnc2c1ncn2[C@@H]1O[C@H](CO)[C@@H](O)[C@H]1O [ADENOSINE] |  |  | inhibition at 100 µg/mL [9]: 64%
CCOC(=O)c1cnc2ccnn2c1SCC | 4.3 | 0.8 | 
CCCOc1c(C(=O)OCC)cnc2c(CC)cnn12 | 2.4 | 2.4 | 
CCOC(=O)c1cnc2c(CC)cnn2c1NN(C)C | 3.7 | 1.4 | 
CCCNc1c(C(=O)OCC)cnc2c(Br)cnn12 | 6 | 7.2 | inhibition at 100 µg/mL (Sus scrofa [4]): 50%
CCCOc1c(C(=O)OCC)cnc2c(Br)cnn12 | 2.7 | 1.8 | 
CCCNc1c(C(=O)OCC)cnc2ccnn12 | 5.9 | 13 | 
CCCNc1c(C(=O)OCC)cnc2c(CC)cnn12 | 3.6 | 3.2 | 
CCOC(=O)c1cnc2ccnn2c1NN(C)C | 2 | 1.1 | 
CCOC(=O)c1cnc2ccnn2c1N(CC)CC | 1.8 | 2 | Ratio (Bos taurus): 2.3
CCOC(=O)c1cnc2c(C(=O)OCC)cnn2c1O | 0.6 | 0.4 | inhibition at 50 µg/mL (Sus scrofa [3]): 23%; inhibition at 100 µg/mL (Sus scrofa [4]): 68%
CCCOc1c(OCC)cnc2c(CC)cnn12 | 1.6 | 1.3 | 
COC(CNc1cc(C)nc2c(Br)cnn12)OC | 6.8 |  | 

Further lines, with some results ahead:

Ratio (Oryctolagus cuniculus [1]) | Ratio (Oryctolagus cuniculus [2]) | Structure (SMILES) | also measured
0.6 | 0.6 | CCOC(=O)c1cnc2ccnn2c1Cl | 
0.9 | 1 | CCOC(=O)c1cnc2ccnn2c1N | inhibition at 50 µg/mL (Sus scrofa [3]): 50%; inhibition at 100 µg/mL (Sus scrofa [4]): 94%
2.4 | 1.5 | CCOC(=O)c1cnc2c(Br)cnn2c1NCC(=O)O | Ratio (Bos taurus): 2.6
9.4 |  | CCCNc1cc(C)nc2c(CC)cnn12 | 
13 | 5.5 | CCOC(=O)c1cnc2c(CC)cnn2c1SCC | 
3.7 | 3.4 | CCCNc1c(OCC)cnc2c(CC)cnn12 | 
4.3 | 5.2 | CCNc1c(C(=O)OCC)cnc2ccnn12 | inhibition at 50 µg/mL (Sus scrofa [3]): 42%; inhibition at 100 µg/mL (Sus scrofa [4]): 86%
4 | 8 | CCNc1c(C(=O)OCC)cnc2c(Br)cnn12 | inhibition at 100 µg/mL (Sus scrofa [4]): 77%
2 | 1 | CCOC(=O)c1cnc2ccnn2c1S | Ratio (Bos taurus): 1.2
1.5 |  | Cc1cc(NN)n2nccc2n1 | 
1.4 |  | CCOc1cc(C)nc2ccnn12 | 
6 | 6 | CCOC(=O)c1cnc2c(Br)cnn2c1N(CC)CC | Ratio (Bos taurus): 3.5
0.6 | 0.6 | CCCOc1c(C(=O)OCC)cnc2ccnn12 | 
1.5 | 2 | CCOC(=O)c1cnc2c(C(=O)OCC)cnn2c1N | Ratio (Bos taurus): 0.7; inhibition at 50 µg/mL (Sus scrofa [3]): 47%; inhibition at 100 µg/mL (Sus scrofa [4]): 96%
0.5 | 1 | CCOC(=O)c1cnc2c(Br)cnn2c1O | inhibition at 50 µg/mL (Sus scrofa [3]): 34%; inhibition at 100 µg/mL (Sus scrofa [4]): 88%
1.5 | 0.3 | CCOC(=O)c1cnc2ccnn2c1NCCO | inhibition at 50 µg/mL (Sus scrofa [3]): 47%; inhibition at 100 µg/mL (Sus scrofa [4]): 92%
